Several values for one entry are separate records, joined by “and”; a condition that tells them apart may be missing. Identical values can stand only once.
Key:
HL-60 = test: Cytotoxicity was tested in HL60 cells by the trypan blue exclusion assay.; format: functional, cell-based; settings: Homo sapiens
How it was run: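 HL60 cells exposed to at least five compound concentrations plus no-drug control, in duplicate in 96-well plates. Growth inhibition counted by trypan blue exclusion on a hemocytometer. IC50 derived by median-effect plot analysis.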

MT4 [1] = test: AntiHIV-1 activity measured in MT-4 cells at 5 to 6 different concentrations, using the P24 antigen enzyme-linked immunosorbent assay (ELISA).; format: functional, cell-based; settings: Homo sapiens
How it was run: (§1)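 MT4 cells infected with HIV-1 at 200 TCID50 per 10^6 cells, adsorbed 1 h at 37 °C, 5% CO2, washed, resuspended at 10^6 cells/3 mL. Compounds added immediately at five to six concentrations. After 5 days at 37 °C, cell-free supernatant assayed for P24 core antigen by ELISA kit or for RT activity. EC50 from median-effect plot analysis against untreated infected controls.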

MT4 [2] = test: AntiHIV-1 activity measured in MT-4 cells at 5 to 6 different concentrations, using the reverse transcriptase (RT) assay; format: functional, cell-based; settings: Homo sapiens; how it was run: as §1
[3] = Selectivity ratio to IC50 of MT4 cells and EC50, anti-HIV activity of MT-4 cells; format: functional
How it was run: (§2)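 Selectivity ratio is the cytotoxic IC50 (MT4 or HL60 cells, […]) divided by the anti-HIV-1 EC50 from P24 ELISA or RT assay in infected MT4 cells.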

[4] = Selectivity ratio to IC50 of HL60 cells and EC50, anti-HIV activity of MT-4 cells; format: functional, HL-60; how it was run: as §2
MT4 [5] = test: Cytotoxicity was tested in MT-4 cells by the XTT-microculture tetrazolium assay.; format: functional, cell-based; settings: Homo sapiens
How it was run: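 MT4 cells exposed in duplicate in 96-well plates to at least five concentrations for 4 days. PMS-XTT (0.075 mM PMS with 1 mg/mL XTT in serum-free medium) added, then 6 h at 37 °C before reading. IC50 derived by median-effect plot analysis.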

SMILES	IC50 (HL-60)	EC50 (MT4 [1])	EC50 (MT4 [2])	Selectivity ratio [3]	Selectivity ratio [4]	IC50 (MT4 [5])
Cc1cn([C@H]2C[C@H](N=[N+]=[N-])[C@@H](CO)O2)c(=O)[nH]c1=O [ZIDOVUDINE]	96 µM	0.006 µM	0.0045 µM	8833 and 11778	16000 and 21333	
Nc1ccn([C@@H]2O[C@H](CO)C[C@@H]2F)c(=O)n1	707 µM	2.66 µM	2.54 µM	328 and 343	266 and 278	1480 µM
Cc1cn([C@@H]2O[C@H](CO)[C@@H](N=[N+]=[N-])[C@H]2F)c(=O)[nH]c1=O	440 µM	168 µM	103 µM	1.26 and 2.06	2.62 and 4.27	
Nc1ccn([C@H]2CC[C@@H](CO)O2)c(=O)n1 [ZALCITABINE]	100 µM	0.236 µM	0.24 µM	1326 and 1304	424 and 417	

Source: ChEMBL document CHEMBL1124868, “Synthesis and anti-HIV-1 activity of 2'-"up"-fluoro analogues of active anti-AIDS nucleosides 3'-azido-3'-deoxythymidine (AZT) and 2',3'-dideoxycytidine (DDC)” (J Med Chem, 1990)
